These results are taken from ChEMBL document CHEMBL1629686, “Substrate selectivity and a novel role in inhibitor discrimination by residue 237 in the KPC-2 beta-lactamase” (Antimicrob Agents Chemother, 2010).

The structures appear in SMILES notation. Values after ≈ are worked out from the molar mass of the structure shown.

For experiment [1], the system named is Klebsiella pneumoniae. As to the kind of experiment: Ratio of Kcat/Km for Klebsiella pneumoniae 1534 beta-lactamase KPC-2 T237S mutant by spectrophotometric analysis. The procedure, abridged: (§1)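 Purified KPC-2 variant enzymes (periplasmic lysate from E. coli, preparative isoelectric focusing). Hydrolysis followed by diode-array spectrophotometry in 10 mM PBS, pH 7.4, room temperature. Enzyme at 10 nM with substrate in molar excess for pseudo-first-order conditions. Vmax and Km came from a nonlinear least-squares Michaelis-Menten fit.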

Experiment [2] relates to Klebsiella pneumoniae. As to the kind of experiment: Selectivity index, Ratio of Kcat/Km for Klebsiella pneumoniae 1534 beta-lactamase KPC-2 T237S mutant to ratio of Kcat/Km for Klebsiella pneumoniae 1534 beta-lactamase KPC-2 by spectrophotometric analysis. The procedure, abridged: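 Kinetics used purified enzymes in 10 mM PBS, pH 7.4, room temperature, with 10 nM enzyme and substrate in excess. Km and Vmax came from a Michaelis-Menten fit. kcat/Km of the variant was compared with wild type as ΔΔG = −RT ln of the kcat/Km ratio.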

Experiment [3] concerns Escherichia coli. Put plainly: Antimicrobial activity against Escherichia coli DH10B harboring beta-lactamase KPC-2 T237Y mutant by agar dilution method in presence of beta-lactamase inhibitor Tazobactam. The experiment is classed as functional. The note with it: K-12 DH10B. The method in brief: (§2)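 LB agar dilution MICs by CLSI criteria, inoculated with a Steers replicator. […] Strains were E. coli DH10B with or without pBC SK(+) carrying wild-type blaKPC-2 or a position 237 variant.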
In general terms: In agar dilution, organisms are placed on agar that contains the substance at set levels.

Experiment [4] deals with Escherichia coli. Put plainly: Antimicrobial activity against Escherichia coli DH10B harboring beta-lactamase KPC-2 T237G mutant by agar dilution method in presence of beta-lactamase inhibitor Tazobactam. It counts as functional. Particulars: K-12 DH10B. The method in brief: as §2
The test system of experiment [5] is Escherichia coli. As to the kind of experiment: Antimicrobial activity against Escherichia coli DH10B harboring beta-lactamase KPC-2 T237V mutant by agar dilution method in presence of beta-lactamase inhibitor Tazobactam. The experiment is classed as functional. Particulars: K-12 DH10B. The procedure, abridged: as §2
Experiment [6] relates to Escherichia coli. As to the kind of experiment: Antimicrobial activity against Escherichia coli DH10B harboring beta-lactamase KPC-2 T237W mutant by agar dilution method in presence of beta-lactamase inhibitor Tazobactam. The experiment is classed as functional. Particulars: K-12 DH10B. The procedure, abridged: as §2
In experiment [7] the test system is Escherichia coli. As to the kind of experiment: Antimicrobial activity against Escherichia coli DH10B harboring beta-lactamase KPC-2 T237F mutant by agar dilution method in presence of beta-lactamase inhibitor Tazobactam. It counts as functional. The note with it: K-12 DH10B. The method in brief: as §2
Experiment [8] relates to Escherichia coli. As to the kind of experiment: Antimicrobial activity against Escherichia coli DH10B harboring beta-lactamase KPC-2 T237C mutant by agar dilution method in presence of beta-lactamase inhibitor Tazobactam. The experiment is classed as functional. Particulars: K-12 DH10B. The method in brief:
as §2

In experiment [9] the test system is Klebsiella pneumoniae. Put plainly: Activity of Klebsiella pneumoniae 1534 beta-lactamase KPC-2 T237S mutant by spectrophotometric analysis. The method in brief: as §1
Experiment [10] deals with Escherichia coli. Put plainly: Antimicrobial activity against Escherichia coli DH10B harboring plasmid pBR322-catI carrying beta-lactamase KPC-2 by agar dilution method in presence of beta-lactamase inhibitor Tazobactam. It counts as functional. The note with it: K-12 DH10B. The procedure, abridged:
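LB agar dilution MIC following CLSI criteria, inoculated with a Steers replicator. Tested as piperacillin-tazobactam at a fixed 8:1 ratio.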

The test system of experiment [11] is Escherichia coli. As to the kind of experiment: Antimicrobial activity against Escherichia coli DH10B harboring plasmid pBC SK(+) carrying wild type beta-lactamase KPC-2 by agar dilution method in presence of beta-lactamase inhibitor Tazobactam. The experiment is classed as functional. The note with it: K-12 DH10B. The procedure, abridged:
as §2

Experiment [12] deals with Klebsiella pneumoniae. Put plainly: Activity of Klebsiella pneumoniae 1534 beta-lactamase KPC-2 T237A mutant by spectrophotometric analysis. The procedure, abridged:
as §1

The subject of experiment [13] is Escherichia coli. Put plainly: Antimicrobial activity against Escherichia coli DH10B harboring beta-lactamase KPC-2 T237E mutant by agar dilution method in presence of beta-lactamase inhibitor Sulbactam. It counts as functional. The note with it: K-12 DH10B. The procedure, abridged: (§3)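 LB agar dilution MICs by CLSI criteria, applied with a Steers replicator. […] Hosts were E. coli DH10B carrying pBC SK(+) with wild-type blaKPC-2 or a position 237 variant.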

The subject of experiment [14] is Escherichia coli. Put plainly: Antimicrobial activity against Escherichia coli DH10B harboring beta-lactamase KPC-2 T237S mutant by agar dilution method in presence of beta-lactamase inhibitor Sulbactam. It counts as functional. The note with it: K-12 DH10B. The method in brief: as §3
Experiment [15] relates to Klebsiella pneumoniae. Put plainly: microbe, parasite or virus in culture. The note with it: 1534.
In experiment [16] the test system is Escherichia coli. Put plainly: Antimicrobial activity against Escherichia coli DH10B harboring beta-lactamase KPC-2 T237P mutant by agar dilution method in presence of beta-lactamase inhibitor clavulanic acid. Particulars: K-12 DH10B. The experiment is classed as functional. The method in brief:
(§4)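 LB agar dilution MICs per CLSI criteria, inoculated with a Steers replicator. […] Strains: E. coli DH10B alone, DH10B carrying empty pBC SK(+), or DH10B carrying pBC SK(+)-blaKPC-2 position 237 variants made by site-saturation mutagenesis and confirmed by sequencing. Plasmid selection used 20 mg/liter chloramphenicol.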

For experiment [17], the system named is Escherichia coli. As to the kind of experiment: Antimicrobial activity against Escherichia coli DH10B harboring beta-lactamase KPC-2 T237N mutant by agar dilution method in presence of beta-lactamase inhibitor Sulbactam. It counts as functional. Particulars: K-12 DH10B. The method in brief:
as §3

Experiment [18] has as its system Escherichia coli. Put plainly: Antimicrobial activity against Escherichia coli DH10B harboring beta-lactamase KPC-2 T237D mutant by agar dilution method in presence of beta-lactamase inhibitor clavulanic acid. It counts as functional. Particulars: K-12 DH10B. The procedure, abridged:
as §3

For experiment [19], the system named is Escherichia coli. As to the kind of experiment: Antimicrobial activity against Escherichia coli DH10B harboring beta-lactamase KPC-2 T237M mutant by agar dilution method in presence of beta-lactamase inhibitor clavulanic acid. The experiment is classed as functional. The note with it: K-12 DH10B. The method in brief: as §3
The subject of experiment [20] is Escherichia coli. Put plainly: Antimicrobial activity against Escherichia coli DH10B harboring plasmid […] by agar dilution method in presence of beta-lactamase inhibitor clavulanic acid. The experiment is classed as functional. The note with it: K-12 DH10B. The procedure, abridged: as §4
Experiment [21] has as its system Escherichia coli. As to the kind of experiment: Antimicrobial activity against Escherichia coli DH10B harboring beta-lactamase KPC-2 T237E mutant by agar dilution method in presence of beta-lactamase inhibitor clavulanic acid. The experiment is classed as functional. Particulars: K-12 DH10B. The method in brief: as §3
Experiment [22] relates to Escherichia coli. As to the kind of experiment: Antimicrobial activity against Escherichia coli DH10B harboring beta-lactamase KPC-2 T237I mutant by agar dilution method in presence of beta-lactamase inhibitor clavulanic acid. It counts as functional. Particulars: K-12 DH10B. The procedure, abridged: as §3
Experiment [23] has as its system Escherichia coli. Put plainly: Antimicrobial activity against Escherichia coli DH10B harboring beta-lactamase KPC-2 T237F mutant by agar dilution method in presence of beta-lactamase inhibitor Sulbactam. It counts as functional. The note with it: K-12 DH10B. The method in brief:
as §3

Experiment [24] relates to Escherichia coli. As to the kind of experiment: Antimicrobial activity against Escherichia coli DH10B harboring beta-lactamase KPC-2 T237G mutant by agar dilution method in presence of beta-lactamase inhibitor Sulbactam. It counts as functional. The note with it: K-12 DH10B. The procedure, abridged:
as §3

Experiment [25] concerns Escherichia coli. Put plainly: Antimicrobial activity against Escherichia coli DH10B harboring plasmid pBC SK(+) carrying wild type beta-lactamase KPC-2 by agar dilution method in presence of beta-lactamase inhibitor clavulanic acid. The experiment is classed as functional. The note with it: K-12 DH10B. The method in brief: as §3
The subject of experiment [26] is Escherichia coli. As to the kind of experiment: Antimicrobial activity against Escherichia coli DH10B by agar dilution method in presence of beta-lactamase inhibitor Sulbactam. The experiment is classed as functional. Particulars: K-12 DH10B. The procedure, abridged:
as §4

Experiment [27] has as its system Escherichia coli. As to the kind of experiment: Antimicrobial activity against Escherichia coli DH10B harboring beta-lactamase KPC-2 T237A mutant by agar dilution method in presence of beta-lactamase inhibitor clavulanic acid. It counts as functional. The note with it: K-12 DH10B. The procedure, abridged: as §3
Experiment [28] has as its system Escherichia coli. As to the kind of experiment: Antimicrobial activity against Escherichia coli DH10B harboring beta-lactamase KPC-2 T237D mutant by agar dilution method in presence of beta-lactamase inhibitor Sulbactam. It counts as functional. Particulars: K-12 DH10B. The method in brief: as §3
Experiment [29] concerns Escherichia coli. As to the kind of experiment: Antimicrobial activity against Escherichia coli DH10B harboring beta-lactamase KPC-2 T237M mutant by agar dilution method in presence of beta-lactamase inhibitor Sulbactam. The experiment is classed as functional. Particulars: K-12 DH10B. The method in brief: as §3
Experiment [30] has as its system Escherichia coli. As to the kind of experiment: Antimicrobial activity against Escherichia coli DH10B harboring beta-lactamase KPC-2 T237N mutant by agar dilution method in presence of beta-lactamase inhibitor clavulanic acid. The experiment is classed as functional. Particulars: K-12 DH10B. The procedure, abridged: as §3
Experiment [31] has as its system Escherichia coli. As to the kind of experiment: Antimicrobial activity against Escherichia coli DH10B harboring beta-lactamase KPC-2 T237A mutant by agar dilution method in presence of beta-lactamase inhibitor Sulbactam. The experiment is classed as functional. Particulars: K-12 DH10B. The method in brief:
as §3

Experiment [32] deals with Escherichia coli. Put plainly: Antimicrobial activity against Escherichia coli DH10B harboring beta-lactamase KPC-2 T237P mutant by agar dilution method in presence of beta-lactamase inhibitor Sulbactam. The experiment is classed as functional. The note with it: K-12 DH10B. The procedure, abridged:
as §4

As for `CCN1CCN(C(=O)N[C@@H](C(=O)N[C@@H]2C(=O)N3[C@@H]2SC(C)(C)[C@@H]3C(=O)O)c2ccccc2)C(=O)C1=O` [PIPERACILLIN], the kcat/Km in the experiment on Klebsiella pneumoniae [1] is 7e+06 M⁻¹ s⁻¹. For the same compound, the fold change (FC) in the experiment on Klebsiella pneumoniae [2] was 2.7. The MIC in the experiment with Escherichia coli [3] worked out at 0.5 µg/mL; with Escherichia coli [4], 1 µg/mL; in the experiment with Escherichia coli [5], 2 µg/mL; in the experiment on Escherichia coli [6] it was 1 µg/mL; in the experiment with Escherichia coli [7], 0.5 µg/mL; in the experiment with Escherichia coli [8], 0.5 µg/mL. Also, the MIC in the experiment on Escherichia coli [10] was determined as 64 µg/mL; in the experiment on Escherichia coli [11], 8 µg/mL. Besides, the Km was 6 µM in the experiment on Klebsiella pneumoniae [9] and 12 µM in the experiment on Klebsiella pneumoniae [12]. Moreover, the kcat in the experiment with Klebsiella pneumoniae [9] and in the experiment with Klebsiella pneumoniae [12] was 42 s⁻¹ each time.

For the compound `CC1(C)S[C@@H]2[C@H](NC(=O)[C@H](N)c3ccccc3)C(=O)N2[C@H]1C(=O)O` [AMPICILLIN], the MIC in the experiment with Escherichia coli [13] is 8 µg/mL; in the experiment on Escherichia coli [14] it was 128 µg/mL; against Klebsiella pneumoniae [15] it was 32 µg/mL (≈ 91.6 µM); in the experiment on Escherichia coli [16] it was 1 µg/mL; in the experiment with Escherichia coli [17], 8 µg/mL; in the experiment with Escherichia coli [18], 8 µg/mL. The MIC with Escherichia coli [19] stood at 8 µg/mL; in the experiment on Escherichia coli [20] it was 1 µg/mL; with Escherichia coli [21], 8 µg/mL; in the experiment on Escherichia coli [22] it was 8 µg/mL; in the experiment with Escherichia coli [23], 8 µg/mL; with Escherichia coli [24], 16 µg/mL. In addition, the MIC turned out to be 4 µg/mL with Escherichia coli [25]; 1 µg/mL in the experiment with Escherichia coli [26]; 8 µg/mL with Escherichia coli [27]; 16 µg/mL in the experiment with Escherichia coli [28]; 16 µg/mL in the experiment with Escherichia coli [29]; 4 µg/mL in the experiment with Escherichia coli [30]. The MIC was 64 µg/mL in the experiment with Escherichia coli [31] and 1 µg/mL in the experiment on Escherichia coli [32].

For orientation: kcat/Km means the turnover number divided by the Michaelis constant. One may read the Km as the substrate concentration at which the rate is half of its maximum. What is called kcat is the number of substrate molecules converted per active site and unit of time at saturation.
